Screens deposited in PubChem BioAssay by several laboratories.
Sampled rows, rich in hits. Any-hit rate of the full collection: about 4.2%.
Autophagy mod: autophagy modulators in MEF cells, primary screen, imaging, high-content, MEF GFP-LC3; MEF GFP-LC3 puncta imaging; test concentration mostly 10 µM; calls only at 10 µM (by protocol); 190,000 tested, 0.98% active; AID 463193, 2010;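 active = percentage of spot-positive cells more than 3 SD above its plate mean, without a fluorescence outlier flag or 80% toxicity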
Insulin prom up: insulin promoter activators in MIN6 cells, imaging, high-content screening, mouse beta cells. MIN6 insulin promoter-GFP reporter; active compounds read high. z-score at 5 µM. AID 1625, 2009. 190,000 tested, 0.3% active;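 active = z-score above 3 at 5 µM with at least 500 cells counted in the well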
Rad51 HR inh: human RAD51 strand exchange inhibitors, primary screen, biochemical, fluorescence | DNA repair protein RAD51 homolog 1 (Homo sapiens), Q06609 | hRad51 DNA strand exchange, fluorescence dequenching | inhibition, % at 10 µM | 200,000 tested, 0.085% active | AID 1385, 2008;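 active = inhibition above 40% at the single screening dose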
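System: hRad51 filaments on single-stranded DNA; reagent: Fluorescein- and BHQ1-tagged 47-mer duplex; compound dosing: one concentration, 10 µM final; timing: filaments 15 min 37 °C, then compound 30 min; measured by: fluorescein emission 520 nm, excitation 485 nm; benchmarks: per-plate controls and blanks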
WT yeast gro inh: growth inhibition of WT strain, primary screen, mitochondrial fusion inhibitor project, WT and mutant strains, chemical genetic; inhibition, % at 10 µM; AID 1362, 2008; mitochondrial fusion phenotypic screen; 190,000 tested, 2.1% active; in the data active = inhibition above about 58%; tested in S. cerevisiae
Cl transport mod: KCC2 cotransporter modulators, thallium flux, primary screen, cell-based, HEK293 KCC2, FluoZin-2 fluorescence, MLSMR; 190,000 tested, 2.2% active; KCC2 cells, thallium flux FluoZin-2 fluorescence; AID 1456, 2008; Solute carrier family 12 member 5 (Homo sapiens), Q9H2X9; B-score of Tl+ flux slope (higher = more flux/activation; lower = inhibition) at 10 µM;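 active = thallium flux slope and its plate-corrected score both differing from the plate sample mean at a set confidence after two filtering rounds, in either direction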;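 also: slope of fluorescence scaled to starting intensity during 10 to 20 s after thallium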
Target sequence (Q9H2X9 whole entry, looked up): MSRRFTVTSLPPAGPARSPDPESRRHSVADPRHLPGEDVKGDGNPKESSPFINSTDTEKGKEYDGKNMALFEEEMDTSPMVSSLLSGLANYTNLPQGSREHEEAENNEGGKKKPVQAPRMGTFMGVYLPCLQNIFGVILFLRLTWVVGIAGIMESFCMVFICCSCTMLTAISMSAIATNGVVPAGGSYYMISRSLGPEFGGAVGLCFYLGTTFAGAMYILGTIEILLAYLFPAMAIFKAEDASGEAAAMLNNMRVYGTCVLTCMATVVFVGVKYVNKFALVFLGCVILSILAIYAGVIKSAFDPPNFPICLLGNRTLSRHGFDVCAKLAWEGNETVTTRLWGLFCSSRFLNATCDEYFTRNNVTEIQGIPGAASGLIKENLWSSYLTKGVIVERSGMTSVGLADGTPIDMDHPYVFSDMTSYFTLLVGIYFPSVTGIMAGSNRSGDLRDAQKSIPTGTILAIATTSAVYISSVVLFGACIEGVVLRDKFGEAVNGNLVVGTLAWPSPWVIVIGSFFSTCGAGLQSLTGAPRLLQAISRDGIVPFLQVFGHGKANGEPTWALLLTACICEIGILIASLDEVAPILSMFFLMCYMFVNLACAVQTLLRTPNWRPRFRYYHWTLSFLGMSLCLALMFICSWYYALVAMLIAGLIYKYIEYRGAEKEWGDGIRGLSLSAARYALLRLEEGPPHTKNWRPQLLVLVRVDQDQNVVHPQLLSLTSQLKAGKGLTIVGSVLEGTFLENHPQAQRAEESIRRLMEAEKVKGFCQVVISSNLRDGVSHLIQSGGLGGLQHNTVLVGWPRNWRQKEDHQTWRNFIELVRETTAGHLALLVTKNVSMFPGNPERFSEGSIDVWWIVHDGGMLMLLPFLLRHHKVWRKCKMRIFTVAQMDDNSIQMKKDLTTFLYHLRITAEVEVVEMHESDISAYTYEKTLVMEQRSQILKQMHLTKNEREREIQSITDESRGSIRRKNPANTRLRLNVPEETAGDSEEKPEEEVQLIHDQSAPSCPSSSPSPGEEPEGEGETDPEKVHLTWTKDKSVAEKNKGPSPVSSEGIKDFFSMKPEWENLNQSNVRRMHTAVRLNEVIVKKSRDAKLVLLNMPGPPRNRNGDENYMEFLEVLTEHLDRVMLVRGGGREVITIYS
SKKanGAS inh: S. pyogenes SKKanGAS growth inhibitors in kanamycin, primary screen, streptokinase expression inhibitor project, SKKanGAS strain, BacTiter-Glo luminescence; 6 h; inhibition, % at 7.5 µM; 300,000 tested, 1.3% active;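 active = mean replicate score, as percent of positive control median, at least 50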;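 also: strain carries kanamycin resistance gene driven by streptokinase promoter and grows in 40 µg/ml kanamycin; loss of luminescence reflects streptokinase promoter inhibition or plain growth inhibition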
Numbers stand for hits.

Screening CCN(CCNCC(O)COCc1ccc(Cl)cc1)c1cccc(C)c1 (centres undefined) returned Autophagy mod inactive, Insulin prom up inactive, Rad51 HR inh inactive, WT yeast gro inh 62, Cl transport mod inactive and SKKanGAS inh inactive.
`Cc1ccc(C)c(-c2cc(C(=O)Nc3sc(C)c(C)c3C(N)=O)c3ccccc3n2)c1` gave Autophagy mod inactive, Insulin prom up inactive, Rad51 HR inh inactive, WT yeast gro inh inactive and SKKanGAS inh 70.
O=C(C1Cc2ccccc2CN1C(=O)c1ccccc1)N1CCN(c2ccccc2)CC1 (centres undefined) was read as Insulin prom up inactive, Rad51 HR inh inactive, Cl transport mod inactive and SKKanGAS inh inactive.
For Cc1c(C)c2cc(Cl)c(OCC(=O)N3CCN(c4ccc(F)cc4)CC3)cc2oc1=O the results were SKKanGAS inh inactive.
Screening CC(=O)Nc1ccc(NC(=O)CSc2nnc(-c3ccco3)o2)cc1 returned Autophagy mod active, Insulin prom up inactive, Rad51 HR inh inactive, WT yeast gro inh inactive, Cl transport mod inactive and SKKanGAS inh inactive.
Screening CCCCOP(=O)(OCCCC)C(Nc1ccccc1)c1ccc2c(c1)OCO2 (centres undefined) returned Autophagy mod inactive, Insulin prom up inactive, WT yeast gro inh 65, Cl transport mod inactive and SKKanGAS inh inactive.
COc1ccc(OCC(O)CN2CCNCC2)cc1 (centres undefined) was read as SKKanGAS inh inactive.
Screening O=C(Cn1sc2ccccc2c1=O)NC12CC3CC(CC(C3)C1)C2 returned Autophagy mod inactive, Insulin prom up inactive, Rad51 HR inh inactive, WT yeast gro inh inactive, Cl transport mod inactive and SKKanGAS inh 89.
Screening c1ccc(Oc2nc(-c3ccccn3)nc3ccccc23)cc1 returned Insulin prom up inactive, Rad51 HR inh inactive, Cl transport mod inactive and SKKanGAS inh 109.
`Clc1ccc(-c2cc3ccccc3nc2N2CCOCC2)cc1` gave Autophagy mod inactive, Insulin prom up inactive, Rad51 HR inh inactive, WT yeast gro inh inactive and SKKanGAS inh inactive.
For C=CCN(C)CC/C=C1\c2ccccc2CSc2ccccc21 the results were Autophagy mod inactive, Rad51 HR inh inactive, WT yeast gro inh inactive and SKKanGAS inh inactive.
`Cc1ccc(-n2[nH]c(C)c(C=Nc3ccc(Br)cn3)c2=O)cc1` gave Autophagy mod inactive, Insulin prom up inactive, Rad51 HR inh inactive, WT yeast gro inh inactive, Cl transport mod inactive and SKKanGAS inh inactive.
`CN1CCN(C(=O)CN(C)S(=O)(=O)c2ccc3ccccc3c2)CC1` gave Autophagy mod active, Insulin prom up inactive, Rad51 HR inh inactive, WT yeast gro inh inactive, Cl transport mod inactive and SKKanGAS inh inactive.
For C/C(=N\NC(=O)Cc1ccccc1)c1ccc(Cl)s1 the results were SKKanGAS inh inactive.
`O=C(NC(=S)Nc1nc2c(s1)CCCC2)c1ccccc1` gave Autophagy mod inactive, Insulin prom up inactive, WT yeast gro inh inactive, Cl transport mod 11 and SKKanGAS inh inactive.
Screening O=C(O)C1OC2OC3(CCCCC3)OC2C2OC3(CCCCC3)OC12 (centres undefined) returned Autophagy mod inactive, Insulin prom up inactive, Rad51 HR inh inactive, WT yeast gro inh inactive, Cl transport mod inactive and SKKanGAS inh inactive.
`COc1nc(Nc2ccccc2F)nc(OC)n1` gave SKKanGAS inh inactive.
Screening O=C(CCn1nnc2ccccc21)Nc1nnc(Cc2ccccc2)s1 returned Autophagy mod inactive, Insulin prom up inactive, WT yeast gro inh 67 and SKKanGAS inh inactive.
`COc1ccc2cc(/C=N/NC(=O)CN(c3ccccc3C)S(=O)(=O)c3ccccc3)c(Cl)nc2c1` gave Autophagy mod active, Insulin prom up inactive, WT yeast gro inh inactive, Cl transport mod inactive and SKKanGAS inh inactive.
Screening Fc1ccc(-c2[nH]ncc2CN2CCN(c3ccc(F)cc3)CC2)cc1 returned Insulin prom up inactive, Rad51 HR inh inactive, Cl transport mod inactive and SKKanGAS inh inactive.
COCCCn1c(O)c(/C=C2\N=C(C#N)C(=Nc3ccc(C)cc3)O2)sc1=S was read as Insulin prom up inactive, Cl transport mod inactive and SKKanGAS inh 53.
Screening O=c1c2ccccc2nc2n1-c1ccccc1CCC2 returned Autophagy mod inactive, Rad51 HR inh inactive and WT yeast gro inh inactive.
CCCCCNC(=O)Cn1c(=O)c2c(ncn2CC(C)C)n(Cc2ccccc2)c1=O was read as SKKanGAS inh inactive.
`COCCOC(=O)c1c(C)nc(SCC(=O)Nc2ccc(C)cc2)c(C#N)c1-c1ccco1` gave Autophagy mod inactive, Insulin prom up inactive, WT yeast gro inh inactive, Cl transport mod inactive and SKKanGAS inh 67.
COC(=O)c1ccc(C(=O)NC(=S)Nc2nc3c(s2)CCCC3)cc1 was read as Autophagy mod inactive, Insulin prom up inactive, Rad51 HR inh inactive, WT yeast gro inh inactive, Cl transport mod 25 and SKKanGAS inh inactive.
For O=C1NCCCc2c1oc1ccc(O)cc21 the results were Autophagy mod inactive, Insulin prom up inactive, Rad51 HR inh inactive, WT yeast gro inh inactive, Cl transport mod inactive and SKKanGAS inh inactive.
For Cc1ccc(C)n1CCN1CCN(CC(=O)Nc2cc(C(F)(F)F)ccc2Cl)CC1 the results were Autophagy mod active, Insulin prom up inactive, Rad51 HR inh inactive, WT yeast gro inh inactive, Cl transport mod inactive and SKKanGAS inh inactive.
For CC1CCC(C(C)C)C(OCC(O)CNC(C)c2ccccc2)C1 (centres undefined) the results were Autophagy mod inactive, Insulin prom up inactive, Rad51 HR inh inactive, WT yeast gro inh 67.4, Cl transport mod inactive and SKKanGAS inh inactive.
Cc1ccc(C)c(Cn2cnc3c(cnn3C(C)(C)C)c2=O)c1 was read as Autophagy mod inactive, Insulin prom up inactive, Rad51 HR inh inactive, WT yeast gro inh 61.0 and SKKanGAS inh inactive.
Screening Cc1nonc1NC(=O)CSc1nc2c(C)cccc2cc1C#N returned Autophagy mod active, Rad51 HR inh inactive, WT yeast gro inh inactive, Cl transport mod inactive and SKKanGAS inh inactive.
For O=C(COc1ccc2c(c1)OCO2)Nc1cccc(F)c1 the results were SKKanGAS inh inactive.
CCOC(=O)c1c(NC(NC(=O)C(C)C)C(Cl)(Cl)Cl)sc2c1CCC2 (centres undefined) was read as Autophagy mod inactive, Insulin prom up inactive, Rad51 HR inh inactive, WT yeast gro inh 65.7, Cl transport mod inactive and SKKanGAS inh inactive.
`CCOc1ccc(Oc2c(/C=N/NC(N)=O)c(C)nn2-c2ccccc2)cc1` gave Autophagy mod inactive, Insulin prom up inactive, Rad51 HR inh inactive, WT yeast gro inh inactive, Cl transport mod inactive and SKKanGAS inh inactive.
CC1(C)S[C@@H]2[C@H](NC(=O)C(NC(=O)N3CCNC3=O)c3ccccc3)C(=O)N2[C@H]1C(=O)O (some centres undefined) was read as SKKanGAS inh 114.
Screening CCCCCCCCCc1nc2sc3c(c2c(=O)n1NC(=O)c1ccc([N+](=O)[O-])cc1)CC(C)(C)OC3 returned Autophagy mod inactive, Insulin prom up inactive, Rad51 HR inh inactive, WT yeast gro inh 64, Cl transport mod inactive and SKKanGAS inh 64.
